# According to ChEMBL document CHEMBL1122216, “2-(Aminomethyl)phenols, a new class of saluretic agents. 6. Effects of N,O-spiroannulation and subsequent quaternization” (1983):
# Experiments:
# Rattus norvegicus [1] = assay: Antihypertensive activity after po administration of 40 mg/kg dose in spontaneously hypertensive(SH) rats; score is for average value of two animals; type: functional
# How it was run: (§1)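 Spontaneously hypertensive rats were scored by the maximum fall in blood pressure: 0, <20 mm; 1, <30 mm; 2, <40 mm; 3, >40 mm Hg.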
# Rattus norvegicus [2] = assay: Saluretic property after administration in rats; type: functional
# How it was run: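 Rats were housed three per cage, with three cages per dose. Sodium excreted over the first 5 h was scored from the geometric mean: 0, <2 mequiv; ±, >2; 1, <8; 2, <15; 3, <25; 4, <35; 5, <45; 6, <55 mequiv.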
# Rattus norvegicus [3] = assay: Antihypertensive activity after administration of 20 mg/kg dose in spontaneously hypertensive(SH) rats; score is for average value of two animals; type: functional; how it was run: as §1
# Canis familiaris [4] = assay: Saluretic property in an anesthetized dog after 5 mg/kg administration; type: functional, Canis lupus familiaris
# Rattus norvegicus [5] = assay: Antihypertensive activity after administration of 5 mg/kg dose in spontaneously hypertensive(SH) rats; score is for average value of four animals; type: functional; how it was run: as §1
# Rattus norvegicus [6] = assay: Antihypertensive activity after po administration of 5 mg/kg dose in spontaneously hypertensive(SH) rats; score is for average value of two animals; type: functional; how it was run: as §1
# Rattus norvegicus [7] = assay: Antihypertensive activity after administration of 20 mg/kg dose in spontaneously hypertensive(SH) rats; score is for average value of four animals; type: functional; how it was run: as §1
# Rattus norvegicus [8] = assay: Antihypertensive activity after intraperitoneal administration of 20 mg/kg dose in spontaneously hypertensive(SH) rats; type: functional; how it was run: as §1
# Canis familiaris [9] = assay: Saluretic property in a anesthetized dog after 5 mg/kg oral administration; type: functional, Canis lupus familiaris
# Rattus norvegicus [10] = assay: Antihypertensive activity after po administration of 20 mg/kg dose in spontaneously hypertensive(SH) rats; Score is for average value of two animals; type: functional; how it was run: as §1
# Rattus norvegicus [11] = assay: Antihypertensive activity after po administration of 5 mg/kg dose in spontaneously hypertensive(SH) rats; Score is for average value of two animals; type: functional; how it was run: as §1
# Rattus norvegicus [12] = assay: Antihypertensive activity after intraperitoneal administration of 20 mg/kg dose in spontaneously hypertensive(SH) rats; score is for average value of two animals; type: functional; how it was run: as §1
# Rattus norvegicus [13] = assay: Antihypertensive activity after po administration of 0.08 mg/kg dose in spontaneously hypertensive(SH) rats; Score is for average value of six animals; type: functional; how it was run: as §1
# Rattus norvegicus [14] = assay: Antihypertensive activity after po administration of 5 mg/kg dose in spontaneously hypertensive(SH) rats; Score is for average value of six animals; type: functional; how it was run: as §1
# Rattus norvegicus [15] = assay: Antihypertensive activity after po administration of 0.31 mg/kg dose in spontaneously hypertensive(SH) rats; Score is for average value of six animals; type: functional; how it was run: as §1
# Rattus norvegicus [16] = assay: Antihypertensive activity after po administration of 1.25 mg/kg dose in spontaneously hypertensive(SH) rats; Score is for average value of six animals; type: functional; how it was run: as §1
# Rattus norvegicus [17] = assay: Antihypertensive activity after oral administration of 0.31 mg/kg dose in spontaneously hypertensive(SH) rats; type: functional; how it was run: as §1
# Rattus norvegicus [18] = assay: Antihypertensive activity after oral administration of 5 mg/kg dose in spontaneously hypertensive(SH) rats; type: functional; how it was run: as §1
# Rattus norvegicus [19] = assay: Antihypertensive activity after oral administration of 20 mg/kg dose in spontaneously hypertensive(SH) rats; type: functional; how it was run: as §1
# Rattus norvegicus [20] = assay: Antihypertensive activity after po administration of 20 mg/kg dose in spontaneously hypertensive(SH) rats; score is for average value of six animals; type: functional; how it was run: as §1
# Canis familiaris [21] = assay: Saluretic property in an average of two anesthetized dog after 5 mg/kg po administration; type: functional, Canis lupus familiaris
# Rattus norvegicus [22] = assay: Antihypertensive activity after po administration of 40 mg/kg dose in spontaneously hypertensive(SH) rats; score is for average value of four animals; type: functional; how it was run: as §1
# Rattus norvegicus [23] = assay: Antihypertensive activity after po administration of 0.08 mg/kg dose in spontaneously hypertensive(SH) rats; score is for average value of four animals; type: functional; how it was run: as §1
# Rattus norvegicus [24] = assay: Antihypertensive activity after po administration of 0.31 mg/kg dose in spontaneously hypertensive(SH) rats; score is for average value of four animals; type: functional; how it was run: as §1
# Canis familiaris [25] = assay: Saluretic property in an anesthetized dog after 5 mg/kg po administration; score is for average of two animals; type: functional, Canis lupus familiaris
smiles,measurement,setting,value
CC(C)(C)c1cc(Cl)c(O)c(CN)c1.Cl,Antihypertensive score,Rattus norvegicus [1],2
same,Saluretic score,Rattus norvegicus [2],6
same,Antihypertensive score,Rattus norvegicus [3],0
same,Saluretic score,Canis familiaris [4],4
CC(C)(C)c1cc(I)c2c(c1)CNC1(CCC(C(=O)O)CC1)O2 (stereo unspecified),Saluretic score,Rattus norvegicus [2],4
same,Antihypertensive score,Rattus norvegicus [5],2
same,Antihypertensive score,Rattus norvegicus [3],2
same,Saluretic score,Canis familiaris [4],5
CC1(C)CC(C)(C)CC2(C1)NCc1cc(C(C)(C)C)cc(I)c1O2,Antihypertensive score,Rattus norvegicus [6],0
same,Saluretic score,Rattus norvegicus [2],4
same,Antihypertensive score,Rattus norvegicus [7],1
CC(C)(C)c1cc(I)c2c(c1)CNC1(CCC(C(C)(C)C)CC1)O2 (stereo unspecified),Antihypertensive score,Rattus norvegicus [8],0
same,Saluretic score,Rattus norvegicus [2],4
same,Saluretic score,Canis familiaris [9],5
CC(=O)N1CCC2(CC1)Oc1c(I)cc(C(C)(C)C)cc1C[N+]2(C)C.[I-],Antihypertensive score,Rattus norvegicus [10],2
same,Saluretic score,Rattus norvegicus [2],0
same,Antihypertensive score,Rattus norvegicus [11],0
same,Saluretic score,Canis familiaris [4],0
CC(C)(C)c1cc(I)c2c(c1)C[N+](C)(C)C1(CCCC1)O2.[I-],Antihypertensive score,Rattus norvegicus [12],3
same,Antihypertensive score,Rattus norvegicus [3],0
CN1CCC2(CC1)NCc1cc(C(C)(C)C)cc(Cl)c1O2,Saluretic score,Rattus norvegicus [2],3
same,Antihypertensive score,Rattus norvegicus [7],0
same,Saluretic score,Canis familiaris [4],5
CC(C)(C)c1cc(I)c2c(c1)C[N+](C)(C)C(C)(C)O2.[I-],Antihypertensive score,Rattus norvegicus [12],0
CC(C)(C)c1cc(I)c(O)c(CN)c1.Cl,Saluretic score,Rattus norvegicus [2],6
same,Antihypertensive score,Rattus norvegicus [13],0
same,Antihypertensive score,Rattus norvegicus [14],3
same,Antihypertensive score,Rattus norvegicus [15],1
same,Saluretic score,Canis familiaris [4],6
same,Antihypertensive score,Rattus norvegicus [16],2
CC(=O)Oc1cc(C(C)(C)C)cc2c1OC1(CCCCC1)[N+](C)(C)C2.[I-],Saluretic score,Rattus norvegicus [2],0
same,Antihypertensive score,Rattus norvegicus [17],1
same,Saluretic score,Canis familiaris [9],0
same,Antihypertensive score,Rattus norvegicus [18],2
CC(C)(C)c1cc(I)c2c(c1)CNC1(CCC3(CC1)NCc1cc(C(C)(C)C)cc(I)c1O3)O2 (stereo unspecified),Saluretic score,Rattus norvegicus [2],2
same,Antihypertensive score,Rattus norvegicus [19],2
same,Antihypertensive score,Rattus norvegicus [18],0
CC(C)(C)c1cc(Cl)c2c(c1)C[N+](C)(C)C1(CCCCC1)O2.[I-],Saluretic score,Rattus norvegicus [2],0
same,Antihypertensive score,Rattus norvegicus [12],0.5
same,Antihypertensive score,Rattus norvegicus [3],0
CC(C)(C)c1cc(I)c2c(c1)C[N+](C)(C)C1(CCNCC1)O2.[Cl-],Saluretic score,Rattus norvegicus [2],0
same,Antihypertensive score,Rattus norvegicus [12],0
same,Antihypertensive score,Rattus norvegicus [3],0
same,Saluretic score,Canis familiaris [4],0
CC(C)(C)c1cc(I)c2c(c1)C[N+](C)(C)CO2.[I-],Antihypertensive score,Rattus norvegicus [6],0
same,Saluretic score,Rattus norvegicus [2],0
same,Antihypertensive score,Rattus norvegicus [12],2
CC(C)(C)c1cc(I)c2c(c1)CN(CN1COc3c(I)cc(C(C)(C)C)cc3C1)CO2,Antihypertensive score,Rattus norvegicus [8],0
CC(C)(C)c1cc(Cl)c2c(c1)CNC1(CCCCC1)O2,Saluretic score,Rattus norvegicus [2],3
same,Antihypertensive score,Rattus norvegicus [12],0
same,Saluretic score,Canis familiaris [4],5
CC(C)(C)c1cc(I)c2c(c1)C[N+](C)(C)C1(CCC(C(C)(C)C)CC1)O2.[I-] (stereo unspecified),Antihypertensive score,Rattus norvegicus [8],2
same,Saluretic score,Rattus norvegicus [2],0
same,Antihypertensive score,Rattus norvegicus [19],0
same,Saluretic score,Canis familiaris [9],0
CC(=O)N1CCC2(CC1)NCc1cc(C(C)(C)C)cc(I)c1O2,Antihypertensive score,Rattus norvegicus [12],0
same,Saluretic score,Canis familiaris [4],4
CC(C)(C)c1cc(I)c2c(c1)CNC1(O2)C2CC3CC(C2)CC1C3 (stereo unspecified),Saluretic score,Rattus norvegicus [2],3
same,Antihypertensive score,Rattus norvegicus [5],0
same,Antihypertensive score,Rattus norvegicus [3],2
same,Saluretic score,Canis familiaris [4],0
CN1CCC2(CC1)NCc1cc(C(C)(C)C)cc(I)c1O2,Saluretic score,Rattus norvegicus [2],4
same,Antihypertensive score,Rattus norvegicus [12],2
same,Antihypertensive score,Rattus norvegicus [7],1
same,Saluretic score,Canis familiaris [4],5
CC(C)(C)c1cc(I)c2c(c1)CNC1(O2)C2CC3C(C2)C31 (stereo unspecified),Saluretic score,Rattus norvegicus [2],5
same,Antihypertensive score,Rattus norvegicus [5],1
same,Saluretic score,Canis familiaris [4],5
same,Antihypertensive score,Rattus norvegicus [20],2
CC(C)(C)c1cc(I)c2c(c1)CNC1(CCCCCCCCCCC1)O2,Saluretic score,Canis familiaris [21],2
same,Saluretic score,Rattus norvegicus [2],4
same,Antihypertensive score,Rattus norvegicus [7],1
same,Antihypertensive score,Rattus norvegicus [5],0
CC1CCC2(CC1)Oc1c(I)cc(C(C)(C)C)cc1C[N+]2(C)C.[I-] (stereo unspecified),Antihypertensive score,Rattus norvegicus [3],0
CC(C)(C)c1cc(I)c2c(c1)CNC1(CCCCC1)O2,Saluretic score,Rattus norvegicus [2],5
same,Antihypertensive score,Rattus norvegicus [22],1
same,Antihypertensive score,Rattus norvegicus [7],0
same,Saluretic score,Canis familiaris [4],5
CC(C)(C)c1cc(I)c2c(c1)C[N+](C)(C)C1(CCCCC1)O2.[I-],Antihypertensive score,Rattus norvegicus [23],0
same,Antihypertensive score,Rattus norvegicus [24],2
same,Saluretic score,Rattus norvegicus [2],0
same,Antihypertensive score,Rattus norvegicus [5],2
same,Saluretic score,Canis familiaris [4],0
CC(C)(C)c1cc(I)c2c(c1)CNC1(CCSCC1)O2,Antihypertensive score,Rattus norvegicus [6],0
same,Saluretic score,Rattus norvegicus [2],4
same,Saluretic score,Canis familiaris [25],2
same,Antihypertensive score,Rattus norvegicus [3],2
CC(C)(C)c1cc(I)c2c(c1)CNC1(CCN(CCc3ccccc3)CC1)O2,Saluretic score,Rattus norvegicus [2],4
same,Antihypertensive score,Rattus norvegicus [5],0
same,Saluretic score,Canis familiaris [4],5
same,Antihypertensive score,Rattus norvegicus [20],1
